Shown are actives, neighbours in structure and some others; about 3.9% of the full set was active somewhere.
TAAR1 ag – agonists of human TAAR1 | CHO RD-HGA16 TAAR1, Fluo-8 calcium fluorescence; vehicle wells 0%, saturating PEA agonist 100% | 360,000 compounds, 0.99% hits | AID 624467 | Q96RJ0 | activation, % at 3 µM;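 active means activation above the mean activation of all test compounds in the run plus 3 SD, cut at about 38% in these data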
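Test system: RD-HGA16 (CHO) cells co-expressing Gα16 and hTAAR1 | Doses: Single dose, 3 µM | Schedule: 17-24 h seeding, 75 min 37 °C dye, 30 min RT | Evaluation: % activation from peak over basal fluorescence ratio, DMSO-to-PEA scaled | Technique: Kinetic Fluo-8 calcium fluorescence | Benchmarks: Low control DMSO, high control PEA (EC100)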
OX1R antag-1 – human HCRTR1 antagonism; O43613; CHO/OX1R cells, Fluo-8 calcium fluorescence, orexin A; inhibition, % at 5 µM; 330,000 compounds, 0.43% hits;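 active means inhibition above its plate's threshold, mean inhibition of all tested compounds on the plate plus 3 SD, cut at about 37% in these data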
Target sequence (O43613 whole entry, looked up): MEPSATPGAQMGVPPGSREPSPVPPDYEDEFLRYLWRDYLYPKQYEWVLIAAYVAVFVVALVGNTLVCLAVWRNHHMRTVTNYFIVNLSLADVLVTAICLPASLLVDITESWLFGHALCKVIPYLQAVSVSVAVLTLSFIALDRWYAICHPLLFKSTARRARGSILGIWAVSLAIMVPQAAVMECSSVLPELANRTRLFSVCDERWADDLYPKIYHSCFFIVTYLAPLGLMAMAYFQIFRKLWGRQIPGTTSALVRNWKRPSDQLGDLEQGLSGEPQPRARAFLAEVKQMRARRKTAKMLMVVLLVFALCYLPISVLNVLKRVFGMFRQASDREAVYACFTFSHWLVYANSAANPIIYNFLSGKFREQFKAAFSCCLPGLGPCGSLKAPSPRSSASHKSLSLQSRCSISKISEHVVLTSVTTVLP
OX1R antag-2 – antagonists of human orexin 1 receptor (OX1R); O43613; OX1R-expressing cells, FRET antagonist read-out; inhibition, % at 6.6 µM; 330,000 compounds, 1.8% hits; AID 485270; in the data active means inhibition mostly above about 38%, no sharp cut-off; inactive means mostly below about 40%
CHO parental Ca – counter-screen for OX1R antagonists: effect in parental CHO cells | AID 463079 | 330,000 compounds, 0.63% hits | inhibition, % at 5.6 µM | parental CHO-K1, ATP-induced calcium, Fluo-8 fluorescence;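 active means inhibition above that plate's mean sample inhibition plus 3 SD, cut at about 26% in these data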
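Test system: untransfected parental CHO cell line. Compound: one dose, 5.6 µM nominal. Detection: intracellular calcium via Fluo-8 no-wash fluorescent dye. Measure: % inhibition. Benchmarks: ATP-challenged DMSO wells low, unchallenged DMSO wells high.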
TAAR1 antag – antagonists of human TAAR1; Q96RJ0; CHO RD-HGA16 TAAR1, Fluo-8 calcium fluorescence, antagonist; inhibition, % at 3 µM; 360,000 compounds, 1.5% hits;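 active means inhibition above a per-plate cutoff, the mean inhibition of test compounds on that plate plus 3 SD, cut at about 49% in these data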
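System: RD-HGA16 CHO cells with stable hTAAR1 and Gα16 | Probe or stimulus: EC80 β-phenethylamine stimulus | Dosing: 3 µM, single point | Times: Dye loading 75 min at 37 °C, then 30 min room temperature | Measured by: Fluo-8 calcium-sensitive fluorescence | Read-out basis: % inhibition of agonist calcium response | Replicates: n of 1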
A number is an active result; i = inactive; nt = no result shown.

SMILES | TAAR1 ag | OX1R antag-1 | OX1R antag-2 | CHO parental Ca | TAAR1 antag
CCOC(=O)c1c(C)[nH]c(C(=O)COC(=O)C(C)N2C(=O)C3CCCCC3C2=O)c1C (centres undefined) | i | i | i | i | 51
O=C(Nc1ccccc1)c1ccc2nc(-c3ccco3)c(-c3ccco3)nc2c1 | i | 71 | 102 | i | i
Cn1c2ccsc2c2ncn(Cc3ccccc3F)c(=O)c21 | i | i | 42 | i | i
O=C(O)c1cccc(N=C2NC(=O)C(CO)(CO)S2)c1 | i | i | i | i | i
COc1n[nH]c2nncnc12 | i | i | 121 | i | i
C=CCCC(=O)N1C[C@H]2CCN(C)[C@H]2C[C@H]1c1ccccc1Br | i | nt | nt | nt | i
CN(C)c1ccc(-c2csc(C(O)c3cccc(Cl)c3)n2)cc1 (centres undefined) | 52 | nt | nt | nt | 73
C=CCn1c(=N)n(CC(=O)c2cccc([N+](=O)[O-])c2)c2ccccc21 | i | i | 39 | i | i
O=C(OCc1ccccn1)c1ccc(COc2ccc3ccccc3c2)o1 | i | i | i | 48 | i
COc1cc(/C=N\NC(=O)c2ccc(-c3ccccc3)cc2)cc(OC)c1O | i | i | i | i | i
FC(F)(F)c1nc2cc3nc4ccccc4[nH]c3cc2n1 | i | i | 54 | i | i
CCN1CCN(c2ccc(Nc3ccnc4ccccc34)cc2)CC1 | i | i | 30 | i | i
C/C(=N\N=c1/sc2ccccc2n1C)c1ccccn1 | i | i | 62 | i | i
C#CCOCCOCCOCCNc1nc(N2CCN(C(=O)CCCCCCCCCCNC(=O)[C@H](CCCCN)n3cc(C[C@@H](C)CC)nn3)CC2)nc(N2CCN(C(=O)CCCCCCCCCCNC(=O)[C@H](CCCCN)n3cc(C[C@@H](C)CC)nn3)CC2)n1 | nt | i | i | 101 | nt
N#C/C(=C/c1ccc(-c2ccccc2[N+](=O)[O-])o1)C(N)=O | i | i | i | i | i
Cc1cc(N/N=C/c2cccc(Cl)c2)nc(NCc2ccccc2)n1 | i | i | i | i | i
CN(C)c1ccc(/C=C/c2nc3ccccc3c(=O)n2CCO)cc1 | i | i | 51.7 | i | i
COc1cc2c(cc1OC)C(c1ccccc1)N(C(=O)c1ccco1)CC2 (centres undefined) | i | i | 33.0 | i | i
COC(=O)CCN(Cc1ccc(OC)cc1OC)S(=O)(=O)c1ccccc1Br | i | nt | nt | nt | i
Cc1ccc(N=Nc2c(N)[nH]n3c(=O)cc(C)nc23)cc1 | i | i | i | i | i
CCOc1ccccc1-c1cc(C(=O)Nc2ccc(C(=O)O)cc2)c2ccccc2n1 | i | i | i | i | i
COc1ccc(-c2nc3c4ccccc4[nH]c(=O)n3n2)cc1 | i | i | i | i | i
NNC(=O)c1ccc(COc2ccc3ccccc3c2)o1 | i | i | i | i | i
COC(=O)C[C@H]1CC[C@@H](NC(=O)Nc2c(C)noc2C)[C@@H](CO)O1 | i | nt | nt | nt | i
O=C(Nc1ccc2[nH]c(=O)[nH]c2c1)c1ccc([N+](=O)[O-])o1 | i | i | 43 | i | i
SMILES | TAAR1 ag | OX1R antag-1 | OX1R antag-2 | CHO parental Ca | TAAR1 antag
COc1ccc(OC)c(NC(=O)C2CCCN(S(=O)(=O)c3cccc4nsnc34)C2)c1 (centres undefined) | i | i | i | i | i
CC1=C/C(=C\C=C(C#N)C#N)N(C)c2ccccc21 | i | 44 | i | 33 | i
COc1ccc(NC(=O)C2CCCN2S(=O)(=O)c2cccc3nsnc23)c(OC)c1 (centres undefined) | nt | i | 57 | i | nt
CC(C)CC[n+]1ccccc1/C=C/c1ccc(N(C)C)cc1 | i | i | i | 61 | i
CCOC(=O)C1=C(C)N=C2SCCC(=O)N2C1c1ccc(C(=O)OC)cc1 (centres undefined) | i | i | i | i | i
C=CCn1c(SCc2c(C)noc2C)nc2ccccc2c1=O | i | i | i | i | i
CCCCCCCCCCn1ccc(=N)cc1 | i | 48 | i | 34 | i
CCCOc1ccc(N2C(=O)CC(SC(=NCC)NCC)C2=O)cc1 (centres undefined) | i | i | i | i | i
CCc1c(-c2cccc(Cl)c2)ncn1CCc1ccccc1OC | i | nt | nt | nt | i
CCOC(=O)NNc1ccc2nonc2c1[N+](=O)[O-] | nt | i | 35 | i | nt
CCN(Cc1ccc2c(c1)OCCO2)C(=O)CSc1nc(C)nc2sc(C)c(C)c12 | i | i | i | i | 59
COc1ccc(N2CCN(C(=S)Nc3ccccc3)CC2)cc1 | i | i | i | i | i
O=C(CSc1ncc(-c2ccccc2)[nH]1)Nc1ccccc1 | i | i | i | i | i
CC(=O)c1ccc(NC(=O)CSc2ccc(-c3sc(C)nc3C)nn2)cc1 | i | i | i | i | 63.5
